Measurements published in ChEMBL document CHEMBL4118097, “Selective Inhibitors of Dual Leucine Zipper Kinase (DLK, MAP3K12) with Activity in a Model of Alzheimer's Disease” (J Med Chem, 2017).

What was measured:
[1] = target: Proto-oncogene tyrosine-protein kinase Src (Homo sapiens) (UniProt P12931); assay: Inhibition of recombinant full length C-terminal His-tagged human Src cytoplasmic domain expressed in baculovirus expression system at 1 uM by FRET assay relative to control
Procedure, shortened: (§1)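 Single-concentration screen at 1 μM in Life Technologies SelectScreen, across a 220-kinase panel. Z′-LYTE format measures phosphorylation of a labeled peptide by FRET. Results are reported as percent inhibition.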

[2] = target: 5-hydroxytryptamine receptor 2B (Homo sapiens) (UniProt P41595); assay: Binding affinity to 5HT2B receptor (unknown origin) receptor at 10 uM relative to control
Procedure, shortened: (§2)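 Broad radioligand-binding and enzyme screening panel covering 42 targets (biogenic amine and neuropeptide receptors, ion channels, neurotransmitter transporters, acetylcholinesterase). Single test concentration of 10 μM. Results expressed as binding relative to control, with a hit defined as >50% of control.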

[3] = target: Serine/threonine-protein kinase PAK 4 (Homo sapiens, UniProt O96013); assay: Inhibition of recombinant GST-tagged human PAK4 catalytic domain expressed in baculovirus expression system at 1 uM by FRET assay relative to control
Procedure, shortened: (§3)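 Single-point screen at 1 μM compound in a 220-kinase panel run by Life Technologies (SelectScreen). Z′-LYTE format: phosphorylation of a labeled peptide substrate read by FRET. Values are reported as percent inhibition.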

[4] = target: Calcium/calmodulin-dependent protein kinase type 1D (Homo sapiens) (UniProt Q8IU85); assay: Inhibition of CaMK1delta (unknown origin) at 1 uM by FRET assay relative to control
[5] = target: MAP kinase-activated protein kinase 5 (Homo sapiens) (UniProt Q8IW41); assay: Inhibition of full length recombinant His-tagged human PRAK expressed in baculovirus expression system at 1 uM by FRET assay relative to control
[6] = target: Myotonin-protein kinase (Homo sapiens) (UniProt Q09013); assay: Inhibition of full length recombinant human DMPK expressed in baculovirus expression system at 1 uM by FRET assay relative to control
[7] = target: Tyrosine-protein kinase JAK3 (Homo sapiens) (UniProt P52333); assay: Inhibition of recombinant GST-tagged human JAK3 catalytic domain (781 to 1124 residues) expressed in baculovirus expression system at 1 uM by FRET relative to control; procedure, shortened: as §3
[8] = target: Wee1-like protein kinase (Homo sapiens) (UniProt P30291); assay: Inhibition of recombinant N-terminal full length GST-tagged human WEE1 expressed in baculovirus expression system at 1 uM by FRET assay relative to control; procedure, shortened: as §1
[9] = target: Beta-adrenergic receptor kinase 1 (Homo sapiens) (UniProt P25098); assay: Inhibition of recombinant full length His-tagged human GRK2 expressed in baculovirus expression system at 1 uM by FRET relative to control
[10] = target: Mitogen-activated protein kinase kinase kinase 20 (Homo sapiens) (UniProt Q9NYL2); assay: Inhibition of recombinant N-terminal full length GST-tagged human ZAK expressed in baculovirus expression system at 1 uM by FRET assay relative to control; procedure, shortened: as §1
[11] = target: Serine/threonine-protein kinase B-raf (Homo sapiens) (UniProt P15056); assay: Inhibition of B-Raf (unknown origin) at 1 uM by FRET assay relative to control
[12] = target: Gamma-aminobutyric acid type B receptor subunit 1 (Homo sapiens) (UniProt Q9UBS5); assay: Binding affinity to GABA-B1b (unknown origin) at 10 uM relative to control; procedure, shortened: as §2
[13] = target: Protein kinase C eta type (Homo sapiens) (UniProt P24723); assay: Inhibition of PKCeta (unknown origin) at 1 uM by FRET assay relative to control
[14] = organism: Homo sapiens; assay: Binding affinity to PDE rolipram binding site (unknown origin) receptor at 10 uM relative to control; procedure, shortened: as §2
[15] = target: Proto-oncogene tyrosine-protein kinase ROS (Homo sapiens) (UniProt P08922); assay: Inhibition of recombinant GST-tagged human Ros cytoplasmic domain expressed in baculovirus expression system at 1 uM by FRET assay relative to control; procedure, shortened: as §3
[16] = target: Mitogen-activated protein kinase 8 (Homo sapiens, UniProt P45983); assay: Inhibition of recombinant full length His-tagged human JNK1alpha1 expressed in baculovirus expression system by FRET assay
[17] = target: Beta-2 adrenergic receptor (Homo sapiens) (UniProt P07550); assay: Binding affinity to recombinant human beta2 adrenergic receptor at 10 uM relative to control; procedure, shortened: as §2
[18] = target: Leucine-rich repeat serine/threonine-protein kinase 2 (Homo sapiens) (UniProt Q5S007); assay: Inhibition of recombinant GST-tagged human LRRK2 catalytic domain (970 to 2527 residues) expressed in baculovirus expression system at 1 uM by FRET assay relative to control; procedure, shortened: as §3
[19] = target: High affinity nerve growth factor receptor (Homo sapiens, UniProt P04629); assay: Inhibition of recombinant His-tagged human TrkA cytoplasmic domain (441 to 796 residues) expressed in baculovirus expression system at 1 uM by FRET assay relative to control; procedure, shortened: as §1
[20] = target: Dual specificity mitogen-activated protein kinase kinase 3 (Homo sapiens) (UniProt P46734); assay: Inhibition of recombinant full length GST-tagged human MEK3 expressed in baculovirus expression system at 1 uM by FRET assay relative to control; procedure, shortened: as §1
[21] = target: Ribosomal protein S6 kinase alpha-1 (Homo sapiens) (UniProt Q15418); assay: Inhibition of recombinant full length His-tagged human RSK1 expressed in baculovirus expression system at 1 uM by FRET assay relative to control
[22] = target: Serine/threonine-protein kinase MRCK alpha (Homo sapiens) (UniProt Q5VT25); assay: Inhibition of recombinant His-tagged human MRCKalpha expressed in baculovirus at 1 uM by FRET assay relative to control; procedure, shortened: as §3
[23] = target: Mitogen-activated protein kinase kinase kinase 10 (Homo sapiens, UniProt Q02779); assay: Inhibition of recombinant human full length GST-tagged MLK2 expressed in baculovirus at 1 uM by FRET assay relative to control
[24] = target: Proto-oncogene tyrosine-protein kinase receptor Ret (Homo sapiens) (UniProt P07949); assay: Inhibition of recombinant N-terminal GST-tagged human Ret cytoplasmic domain (658 to 1114 residues) expressed in baculovirus expression system at 1 uM by FRET assay relative to control; procedure, shortened: as §1
[25] = target: Serine/threonine-protein kinase BRSK1 (Homo sapiens) (UniProt Q8TDC3); assay: Inhibition of recombinant full length GST-tagged human BrSK1 expressed in baculovirus expression system at 1 uM by FRET assay relative to control; procedure, shortened: as §1
[26] = target: Calcium/calmodulin-dependent protein kinase kinase 1 (Homo sapiens) (UniProt Q8N5S9); assay: Inhibition of recombinant full length His-tagged human CAMKK1 expressed in baculovirus expression system at 1 uM by FRET assay relative to control
[27] = target: Serine/threonine-protein kinase SIK2 (Homo sapiens) (UniProt Q9H0K1); assay: Inhibition of SIK2 (unknown origin) at 1 uM by FRET assay relative to control
[28] = target: Serine/threonine-protein kinase TAO2 (Homo sapiens) (UniProt Q9UL54); assay: Inhibition of recombinant GST-tagged human TAO2 catalytic domain (1 to 314 residues) expressed in baculovirus expression system at 1 uM by FRET assay relative to control; procedure, shortened: as §3
Chain of Serine/threonine-protein kinase TAO2 (Homo sapiens) (Q9UL54 whole entry, the tested form may be a part): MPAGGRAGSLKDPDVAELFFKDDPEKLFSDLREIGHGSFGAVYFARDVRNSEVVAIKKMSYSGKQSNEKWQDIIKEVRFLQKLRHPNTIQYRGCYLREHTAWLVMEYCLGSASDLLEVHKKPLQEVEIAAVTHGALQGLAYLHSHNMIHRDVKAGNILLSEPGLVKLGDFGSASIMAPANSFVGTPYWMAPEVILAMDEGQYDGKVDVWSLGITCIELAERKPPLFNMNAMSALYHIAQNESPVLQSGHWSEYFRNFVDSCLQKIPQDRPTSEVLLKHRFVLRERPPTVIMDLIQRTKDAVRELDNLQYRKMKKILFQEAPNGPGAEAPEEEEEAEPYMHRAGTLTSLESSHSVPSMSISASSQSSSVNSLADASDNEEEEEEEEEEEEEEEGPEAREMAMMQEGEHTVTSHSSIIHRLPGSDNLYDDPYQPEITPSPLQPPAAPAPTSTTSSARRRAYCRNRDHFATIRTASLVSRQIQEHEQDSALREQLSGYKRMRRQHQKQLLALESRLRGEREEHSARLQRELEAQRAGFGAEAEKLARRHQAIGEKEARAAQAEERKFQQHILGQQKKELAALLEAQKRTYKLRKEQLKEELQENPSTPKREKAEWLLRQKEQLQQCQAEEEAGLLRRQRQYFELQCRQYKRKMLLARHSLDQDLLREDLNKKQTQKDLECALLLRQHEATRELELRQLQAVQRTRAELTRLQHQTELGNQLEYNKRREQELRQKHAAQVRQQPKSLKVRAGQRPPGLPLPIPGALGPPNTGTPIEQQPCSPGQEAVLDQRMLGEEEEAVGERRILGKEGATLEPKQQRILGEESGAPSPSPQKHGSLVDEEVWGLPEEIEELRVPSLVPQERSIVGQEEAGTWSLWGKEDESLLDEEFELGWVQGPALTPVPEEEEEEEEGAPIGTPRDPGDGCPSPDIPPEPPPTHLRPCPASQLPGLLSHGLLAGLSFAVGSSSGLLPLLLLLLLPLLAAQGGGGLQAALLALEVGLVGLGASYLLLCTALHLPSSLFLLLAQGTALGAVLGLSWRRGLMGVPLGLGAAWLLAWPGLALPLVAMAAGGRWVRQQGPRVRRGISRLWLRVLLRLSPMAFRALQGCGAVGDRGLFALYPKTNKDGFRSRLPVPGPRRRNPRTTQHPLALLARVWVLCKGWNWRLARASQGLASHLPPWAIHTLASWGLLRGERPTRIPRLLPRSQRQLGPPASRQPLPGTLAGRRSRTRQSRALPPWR

Chain of High affinity nerve growth factor receptor (P04629 33-796 limits assumed): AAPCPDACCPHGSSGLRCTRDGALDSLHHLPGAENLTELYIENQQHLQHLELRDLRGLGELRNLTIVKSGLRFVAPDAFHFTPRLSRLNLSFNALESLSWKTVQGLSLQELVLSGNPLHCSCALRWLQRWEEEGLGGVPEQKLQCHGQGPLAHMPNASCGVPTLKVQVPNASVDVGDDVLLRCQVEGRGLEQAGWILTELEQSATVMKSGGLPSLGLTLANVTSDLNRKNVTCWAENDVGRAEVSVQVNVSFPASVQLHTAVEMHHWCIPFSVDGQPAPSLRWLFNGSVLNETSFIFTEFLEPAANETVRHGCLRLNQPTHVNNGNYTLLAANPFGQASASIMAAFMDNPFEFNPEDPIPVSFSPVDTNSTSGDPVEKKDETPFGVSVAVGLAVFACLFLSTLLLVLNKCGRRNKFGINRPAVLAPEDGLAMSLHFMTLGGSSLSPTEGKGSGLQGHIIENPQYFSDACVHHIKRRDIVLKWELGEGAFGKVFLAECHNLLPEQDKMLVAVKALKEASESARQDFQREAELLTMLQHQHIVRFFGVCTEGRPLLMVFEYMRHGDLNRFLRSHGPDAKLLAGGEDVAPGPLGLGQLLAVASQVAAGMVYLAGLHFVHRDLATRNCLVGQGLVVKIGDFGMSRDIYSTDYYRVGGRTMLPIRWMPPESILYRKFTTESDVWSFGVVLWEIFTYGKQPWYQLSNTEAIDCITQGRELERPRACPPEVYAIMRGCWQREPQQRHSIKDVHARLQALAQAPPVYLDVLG
Chain of MAP kinase-activated protein kinase 5 (Homo sapiens) (Q8IW41 whole entry): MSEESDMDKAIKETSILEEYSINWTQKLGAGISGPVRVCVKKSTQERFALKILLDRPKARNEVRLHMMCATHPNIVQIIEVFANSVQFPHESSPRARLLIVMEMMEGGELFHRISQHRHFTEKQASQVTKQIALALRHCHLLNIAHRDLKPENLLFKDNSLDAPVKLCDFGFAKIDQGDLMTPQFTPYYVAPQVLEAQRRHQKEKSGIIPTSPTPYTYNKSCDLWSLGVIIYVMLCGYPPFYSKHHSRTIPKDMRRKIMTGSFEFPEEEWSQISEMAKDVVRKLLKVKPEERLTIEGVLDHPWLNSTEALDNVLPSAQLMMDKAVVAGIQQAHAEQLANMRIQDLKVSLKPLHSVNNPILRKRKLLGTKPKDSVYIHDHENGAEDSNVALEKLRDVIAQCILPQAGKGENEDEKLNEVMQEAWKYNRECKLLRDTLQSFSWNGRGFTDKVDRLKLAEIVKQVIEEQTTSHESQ
Chain of 5-hydroxytryptamine receptor 2B (Homo sapiens) (P41595 whole entry): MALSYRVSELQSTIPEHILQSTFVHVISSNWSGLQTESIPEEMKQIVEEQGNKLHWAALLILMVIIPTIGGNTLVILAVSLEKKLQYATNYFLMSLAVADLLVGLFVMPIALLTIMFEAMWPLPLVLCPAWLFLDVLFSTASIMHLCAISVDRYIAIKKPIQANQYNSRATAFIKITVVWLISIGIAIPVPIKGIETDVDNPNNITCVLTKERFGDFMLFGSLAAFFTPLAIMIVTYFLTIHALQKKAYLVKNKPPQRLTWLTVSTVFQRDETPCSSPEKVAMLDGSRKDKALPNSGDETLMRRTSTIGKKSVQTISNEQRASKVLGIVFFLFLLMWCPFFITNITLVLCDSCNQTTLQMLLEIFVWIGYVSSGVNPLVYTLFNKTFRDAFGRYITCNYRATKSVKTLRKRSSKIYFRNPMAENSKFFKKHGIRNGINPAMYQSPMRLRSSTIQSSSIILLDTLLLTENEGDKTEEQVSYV
Chain of Calcium/calmodulin-dependent protein kinase type 1D (Homo sapiens) (Q8IU85 whole entry, looked up): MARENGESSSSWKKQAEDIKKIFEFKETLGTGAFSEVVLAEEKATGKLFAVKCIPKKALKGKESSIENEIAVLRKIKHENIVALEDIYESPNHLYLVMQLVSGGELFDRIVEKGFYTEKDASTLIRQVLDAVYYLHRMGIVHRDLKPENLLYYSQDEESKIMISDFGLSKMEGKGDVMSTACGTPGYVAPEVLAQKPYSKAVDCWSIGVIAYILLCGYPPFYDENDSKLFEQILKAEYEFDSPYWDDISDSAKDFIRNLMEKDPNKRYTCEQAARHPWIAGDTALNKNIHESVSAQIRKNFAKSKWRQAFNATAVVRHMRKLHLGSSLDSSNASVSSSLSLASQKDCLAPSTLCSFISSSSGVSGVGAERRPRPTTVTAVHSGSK
Chain of Ribosomal protein S6 kinase alpha-1 (Homo sapiens) (Q15418 whole entry): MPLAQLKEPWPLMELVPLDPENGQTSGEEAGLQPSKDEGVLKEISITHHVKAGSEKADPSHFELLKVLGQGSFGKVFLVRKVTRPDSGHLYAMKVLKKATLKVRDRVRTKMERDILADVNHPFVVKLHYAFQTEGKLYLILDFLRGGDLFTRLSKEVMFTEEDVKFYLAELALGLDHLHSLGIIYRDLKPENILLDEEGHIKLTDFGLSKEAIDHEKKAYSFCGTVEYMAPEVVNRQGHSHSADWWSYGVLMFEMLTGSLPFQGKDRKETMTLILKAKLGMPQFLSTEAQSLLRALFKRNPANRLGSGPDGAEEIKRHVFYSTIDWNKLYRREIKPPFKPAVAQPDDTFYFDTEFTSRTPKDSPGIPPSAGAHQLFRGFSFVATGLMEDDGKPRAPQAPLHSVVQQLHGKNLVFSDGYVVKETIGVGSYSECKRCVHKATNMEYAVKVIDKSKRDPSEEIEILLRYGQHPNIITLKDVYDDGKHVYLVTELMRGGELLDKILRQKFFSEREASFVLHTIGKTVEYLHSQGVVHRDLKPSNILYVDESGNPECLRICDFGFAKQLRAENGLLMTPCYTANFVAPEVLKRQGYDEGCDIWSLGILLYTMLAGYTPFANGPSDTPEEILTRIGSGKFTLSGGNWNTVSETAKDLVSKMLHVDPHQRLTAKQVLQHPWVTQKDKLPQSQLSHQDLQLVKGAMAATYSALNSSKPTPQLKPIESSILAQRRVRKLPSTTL
Chain of Protein kinase C eta type (Homo sapiens) (P24723 whole entry): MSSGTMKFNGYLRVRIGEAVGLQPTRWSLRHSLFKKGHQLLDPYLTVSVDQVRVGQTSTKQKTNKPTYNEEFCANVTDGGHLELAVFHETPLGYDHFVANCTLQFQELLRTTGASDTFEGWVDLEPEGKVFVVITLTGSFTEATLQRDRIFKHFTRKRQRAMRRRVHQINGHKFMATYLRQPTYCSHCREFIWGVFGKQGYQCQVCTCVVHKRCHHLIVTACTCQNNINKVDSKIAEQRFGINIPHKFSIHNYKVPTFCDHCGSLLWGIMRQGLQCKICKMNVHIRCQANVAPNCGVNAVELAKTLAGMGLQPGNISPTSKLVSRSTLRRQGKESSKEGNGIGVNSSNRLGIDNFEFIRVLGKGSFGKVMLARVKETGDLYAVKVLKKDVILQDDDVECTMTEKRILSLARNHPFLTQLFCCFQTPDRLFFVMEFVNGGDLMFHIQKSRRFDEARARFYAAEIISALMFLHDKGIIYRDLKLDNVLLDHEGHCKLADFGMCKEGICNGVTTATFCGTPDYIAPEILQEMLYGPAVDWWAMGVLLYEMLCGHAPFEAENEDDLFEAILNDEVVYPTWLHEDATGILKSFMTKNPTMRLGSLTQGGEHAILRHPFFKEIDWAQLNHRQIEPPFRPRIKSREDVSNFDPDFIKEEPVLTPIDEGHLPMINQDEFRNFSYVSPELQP

Structure (SMILES) | inhibition [1] [%] | Activity [2] [%] | inhibition [3] [%] | inhibition [4] [%] | inhibition [5] [%] | inhibition [6] [%] | inhibition [7] [%] | inhibition [8] [%] | inhibition [9] [%] | inhibition [10] [%] | inhibition [11] [%] | Activity [12] [%] | inhibition [13] [%] | Activity [14] [%] | inhibition [15] [%] | IC50 [16] [µM] | Activity [17] [%] | inhibition [18] [%] | inhibition [19] [%] | inhibition [20] [%] | other results
Nc1ncc(-c2cc([C@H]3[C@@H]4CN(C5COC5)C[C@@H]43)n(CC3CC3)n2)cc1C(F)(F)F | 22 | > 50 | 40.5 | 11.1 | -0.8 | 58.5 | 24.6 | 7.1 | 2.1 | 1.4 | 1.8 | > 50 | -3.9 | > 50 | 40.1 | > 10 | > 50 | 20.6 | 56.1 | -2.7 | inhibition [21]: 2.1%; inhibition [22]: 4.3%; inhibition [23]: 13.2%; inhibition [24]: 17.7%; inhibition [25]: -0.3%; inhibition [26]: -0.3%; inhibition [27]: 18.4%; inhibition [28]: -3.9%
CC(C)n1nc(-c2cnc(N)c(OC(F)(F)F)c2)cc1[C@H]1[C@@H]2CN(C3COC3)C[C@@H]21 | 23.8 | > 50 | 69.5 | 2.8 | 8.1 | 39.1 | 21.9 | 4.9 | -2.5 | 2.5 | 3.7 | > 50 | 1.7 | > 50 | 37 | > 10 | > 50 | 15.7 | 67.1 | 3.6 | inhibition [21]: 5.5%; inhibition [22]: 0.4%; inhibition [23]: 10.9%; inhibition [24]: 9.1%; inhibition [25]: 5.8%; inhibition [26]: -7.5%; inhibition [27]: 10.8%; inhibition [28]: 0.6%
